We go through 5 compounds from ChEMBL document CHEMBL1649414, “Synthesis and antiprotozoal activity of N-alkoxy analogues of the trypanocidal lead compound 4,4'-bis(imidazolinylamino)diphenylamine with improved human blood-brain barrier permeability” (J Med Chem, 2011).

Molecules are shown by their SMILES. Active and inactive are the calls of the source. The calls are words filed in the database; no cut-off is given here.

System in one data set: not listed separately
The experiment in a line: Selectivity index, ratio of IC50 for rat L6 cells to IC50 for Trypanosoma brucei rhodesiense STIB900. It counts as toxicity, cell-based. The conditions noted are these: L6 cells versus Trypanosoma brucei rhodesiense STIB900, read-out: Ratio IC50. Summed up: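 Selectivity index = IC50 (rat L-6 myoblasts)/IC50 (T. b. rhodesiense STIB900 bloodstream forms). Both IC50 values were determined by Alamar blue assay.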
With `c1ccc(CON2CCN=C2Nc2ccc(Nc3ccc(NC4=NCCN4OCc4ccccc4)cc3)cc2)cc1`, the selectivity ratio was 34.7.
Same read-out and setting: the result for `c1cc(Nc2ccc(NC3=NCCN3OC3CCCCO3)cc2)ccc1NC1=NCCN1OC1CCCCO1` (stereo unspecified) reads 17; that for `c1cc(Nc2ccc(NC3=NCCN3)cc2)ccc1NC1=NCCN1`, 3070.
The same measure, in the same setting: the result for `CCON1CCN=C1Nc1ccc(Nc2ccc(NC3=NCCN3OCC)cc2)cc1` reads 55; that for `ON1CCN=C1Nc1ccc(Nc2ccc(NC3=NCCN3O)cc2)cc1`, 236.

System in the next data set: not listed separately
The experiment in a line: Selectivity index, ratio of IC50 for rat L6 cells to IC50 for chloroquine and pyrimethamine-resistant erythrocytic stages of Plasmodium falciparum K1. It counts as toxicity, cell-based. The conditions noted are these: L6 cells versus Plasmodium falciparum K1 erythrocytic stages, read-out: Ratio IC50. Summed up: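 Selectivity index = IC50 (rat L-6 myoblasts, Alamar blue assay)/IC50 (P. falciparum K1 erythrocytic stages, [3H]hypoxanthine incorporation assay).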
Regarding `c1ccc(CON2CCN=C2Nc2ccc(Nc3ccc(NC4=NCCN4OCc4ccccc4)cc3)cc2)cc1`, the selectivity ratio worked out at 56.
On the same count and under the same terms, as for `c1cc(Nc2ccc(NC3=NCCN3OC3CCCCO3)cc2)ccc1NC1=NCCN1OC1CCCCO1` (stereo unspecified), the figure is 26; as for `c1cc(Nc2ccc(NC3=NCCN3)cc2)ccc1NC1=NCCN1`, 24100; as for `CCON1CCN=C1Nc1ccc(Nc2ccc(NC3=NCCN3OCC)cc2)cc1`, 68.
Same read-out and setting: the result for `ON1CCN=C1Nc1ccc(Nc2ccc(NC3=NCCN3O)cc2)cc1` reads 1670.

The next data set concerns Trypanosoma brucei rhodesiense. The data set can be described thus: Antiprotozoal activity against bloodstream forms of Trypanosoma brucei rhodesiense STIB900 by alamar blue assay.
Conditions: not given
It counts as functional, organism-based. The essentials: (§1)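 Alamar blue read-out; IC50 determined against bloodstream-form STIB900 trypanosomes, axenically grown L. donovani MHOM/ET/67/L82 amastigotes, or rat skeletal myoblast L-6 cells (cytotoxicity).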
For orientation: IC50 means the concentration that gives 50% inhibition. The low end stands for greater potency in that assay, the high end for weaker potency in that assay. Compound `c1ccc(CON2CCN=C2Nc2ccc(Nc3ccc(NC4=NCCN4OCc4ccccc4)cc3)cc2)cc1` gave an IC50 of 320 nM.
On the same count and under the same terms, as for `c1cc(Nc2ccc(NC3=NCCN3OC3CCCCO3)cc2)ccc1NC1=NCCN1OC1CCCCO1` (stereo unspecified), the figure is 1180 nM; as for `CCON1CCN=C1Nc1ccc(Nc2ccc(NC3=NCCN3OCC)cc2)cc1`, 730 nM.
The same measure, in the same setting: as for `ON1CCN=C1Nc1ccc(Nc2ccc(NC3=NCCN3O)cc2)cc1`, the figure is 370 nM.

A further data set has as its system Plasmodium falciparum. The experiment in a line: Antiprotozoal activity against chloroquine and pyrimethamine-resistant erythrocytic stages of Plasmodium falciparum K1 by [3H]hypoxanthine incorporation assay. The data set is classed as functional, organism-based.
Conditions: not given
Summed up:
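P. falciparum K1 (chloroquine- and pyrimethamine-resistant) erythrocytic stages; IC50 determined by [3H]hypoxanthine incorporation assay.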
Compound `c1ccc(CON2CCN=C2Nc2ccc(Nc3ccc(NC4=NCCN4OCc4ccccc4)cc3)cc2)cc1` displayed a concentration for half-maximal inhibition (IC50) of 200 nM.
Same read-out and setting: the result for `c1cc(Nc2ccc(NC3=NCCN3OC3CCCCO3)cc2)ccc1NC1=NCCN1OC1CCCCO1` (stereo unspecified) reads 750 nM; that for `c1cc(Nc2ccc(NC3=NCCN3)cc2)ccc1NC1=NCCN1`, 9 nM; that for `CCON1CCN=C1Nc1ccc(Nc2ccc(NC3=NCCN3OCC)cc2)cc1`, 590 nM.
For `ON1CCN=C1Nc1ccc(Nc2ccc(NC3=NCCN3O)cc2)cc1`, half-maximal inhibition (IC50) was put at 55 nM.

The next data set relates to L6. The experiment in a line: Cytotoxicity against rat L6 cells. It counts as cell-based.
Conditions: not given
Summed up:
as §1
Take `c1ccc(CON2CCN=C2Nc2ccc(Nc3ccc(NC4=NCCN4OCc4ccccc4)cc3)cc2)cc1`: inhibition was half-maximal at 11 µM (IC50).
On the same count and under the same terms, as for `c1cc(Nc2ccc(NC3=NCCN3OC3CCCCO3)cc2)ccc1NC1=NCCN1OC1CCCCO1` (stereo unspecified), the figure is 20 µM.
The same measure, in the same setting: as for `CCON1CCN=C1Nc1ccc(Nc2ccc(NC3=NCCN3OCC)cc2)cc1`, the figure is 40 µM; as for `ON1CCN=C1Nc1ccc(Nc2ccc(NC3=NCCN3O)cc2)cc1`, 92 µM.

In another data set the test system is Trypanosoma cruzi. The data set can be described thus: Antiprotozoal activity against trypomastigote forms of Trypanosoma cruzi Tulahuen C2C4 expressing LacZ by colorimetric CPRG assay.
Conditions: not given
`c1ccc(CON2CCN=C2Nc2ccc(Nc3ccc(NC4=NCCN4OCc4ccccc4)cc3)cc2)cc1` came in with an IC50 of 6.6 µM.
The compound `c1cc(Nc2ccc(NC3=NCCN3OC3CCCCO3)cc2)ccc1NC1=NCCN1OC1CCCCO1` (stereo unspecified) showed an IC50 of 24 µM.
On the same count and under the same terms, the result for `CCON1CCN=C1Nc1ccc(Nc2ccc(NC3=NCCN3OCC)cc2)cc1` reads 87 µM.
On the same count and under the same terms, as for `ON1CCN=C1Nc1ccc(Nc2ccc(NC3=NCCN3O)cc2)cc1`, the figure is above 204 µM.

Another data set relates to Trypanosoma brucei rhodesiense. The data set can be described thus: Antitrypanosomal activity against Trypanosoma brucei rhodesiense STIB900 infected in NMRI mouse assessed as host survival after 60 days at 20 mg/kg, ip qd for 4 days administered after 3 to 6 days postinfection. The data set is classed as functional, organism-based. Further details: dose 20 mg/kg.
Conditions: not given
Summed up:
(§2)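 Female NMRI mice infected ip with 2 10^4 bloodstream STIB900 forms; groups of four dosed ip (4 × 20 mg/kg) or orally (4 × 50 mg/kg) on days 3–6 post-infection; untreated infected controls. Tail-blood parasitemia followed to day 60; surviving aparasitemic mice at day 60 counted cured; mean survival and relapse days recorded.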
As to `c1ccc(CON2CCN=C2Nc2ccc(Nc3ccc(NC4=NCCN4OCc4ccccc4)cc3)cc2)cc1`, the result was inactive.
Same read-out and setting: as for `c1cc(Nc2ccc(NC3=NCCN3OC3CCCCO3)cc2)ccc1NC1=NCCN1OC1CCCCO1` (stereo unspecified), the entry is “inactive”; as for `c1cc(Nc2ccc(NC3=NCCN3)cc2)ccc1NC1=NCCN1`, “Active”; as for `CCON1CCN=C1Nc1ccc(Nc2ccc(NC3=NCCN3OCC)cc2)cc1`, “inactive”.
In the case of `ON1CCN=C1Nc1ccc(Nc2ccc(NC3=NCCN3O)cc2)cc1`, the result was inactive.

The next data set concerns Trypanosoma brucei rhodesiense. The experiment in a line: Antitrypanosomal activity against Trypanosoma brucei rhodesiense STIB900 infected in NMRI mouse assessed as day of host death after 60 days at 20 mg/kg, ip qd for 4 days administered after 3 to 6 days postinfection. It counts as functional. As to conditions: route intraperitoneal. The essentials:
(§3)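 Female NMRI mice infected ip with 2 104 bloodstream forms of T. b. rhodesiense STIB900. Groups of four mice were treated ip (4 × 20 mg/kg) or po (4 × 50 mg/kg) on four consecutive days, days 3–6 postinfection. Untreated infected controls were included. Tail blood parasitemia was monitored to day 60. Day of death was recorded (cured mice counted as >60) to give mean survival days.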
Consider `c1ccc(CON2CCN=C2Nc2ccc(Nc3ccc(NC4=NCCN4OCc4ccccc4)cc3)cc2)cc1`, for which the Activity worked out at 7 days.
The same measure, in the same setting: as for `c1cc(Nc2ccc(NC3=NCCN3OC3CCCCO3)cc2)ccc1NC1=NCCN1OC1CCCCO1` (stereo unspecified), the figure is 7 days; as for `c1cc(Nc2ccc(NC3=NCCN3)cc2)ccc1NC1=NCCN1`, above 60 days.
With `CCON1CCN=C1Nc1ccc(Nc2ccc(NC3=NCCN3OCC)cc2)cc1`, the Activity was found to be 7 days.
Still for that read-out and setting: the result for `ON1CCN=C1Nc1ccc(Nc2ccc(NC3=NCCN3O)cc2)cc1` reads 25.3 days.

A further data set relates to Trypanosoma brucei rhodesiense. The experiment in a line: Antitrypanosomal activity against Trypanosoma brucei rhodesiense STIB900 infected in NMRI mouse assessed as host survival after 60 days at 50 mg/kg, po qd for 4 days administered after 3 to 6 days postinfection. The arrangement: dose 50 mg/kg. It counts as functional, organism-based.
Conditions: not given
The essentials: as §2
Turning to `c1ccc(CON2CCN=C2Nc2ccc(Nc3ccc(NC4=NCCN4OCc4ccccc4)cc3)cc2)cc1`, the outcome was inactive.
On the same count and under the same terms, as for `c1cc(Nc2ccc(NC3=NCCN3OC3CCCCO3)cc2)ccc1NC1=NCCN1OC1CCCCO1` (stereo unspecified), the entry is “inactive”; as for `c1cc(Nc2ccc(NC3=NCCN3)cc2)ccc1NC1=NCCN1`, “inactive”; as for `CCON1CCN=C1Nc1ccc(Nc2ccc(NC3=NCCN3OCC)cc2)cc1`, “inactive”.
Turning to `ON1CCN=C1Nc1ccc(Nc2ccc(NC3=NCCN3O)cc2)cc1`, the outcome was inactive.

The subject of another data set is Leishmania donovani. The data set can be described thus: Antiprotozoal activity against amastigotes of Leishmania donovani MHOM/ET/67/L82 by alamar blue assay.
Conditions: not given
The data set is classed as functional, organism-based. Summed up: as §1
Regarding `c1ccc(CON2CCN=C2Nc2ccc(Nc3ccc(NC4=NCCN4OCc4ccccc4)cc3)cc2)cc1`, the half-maximal inhibitory concentration (IC50) amounted to 104 µM.
As for `c1cc(Nc2ccc(NC3=NCCN3OC3CCCCO3)cc2)ccc1NC1=NCCN1OC1CCCCO1` (stereo unspecified), the 50% inhibitory concentration (IC50) came to 41 µM.
Turning to `CCON1CCN=C1Nc1ccc(Nc2ccc(NC3=NCCN3OCC)cc2)cc1`, the 50% inhibitory concentration (IC50) stood at 62 µM.
Same read-out and setting: as for `ON1CCN=C1Nc1ccc(Nc2ccc(NC3=NCCN3O)cc2)cc1`, the figure is 58 µM.

Another data set relates to Trypanosoma brucei rhodesiense. The data set can be described thus: Antitrypanosomal activity against Trypanosoma brucei rhodesiense STIB900 infected in NMRI mouse assessed as day of host death after 60 days at 50 mg/kg, po qd for 4 days administered after 3 to 6 days postinfection. The data set is classed as functional.
Conditions: not given
The essentials: as §3
Take `c1ccc(CON2CCN=C2Nc2ccc(Nc3ccc(NC4=NCCN4OCc4ccccc4)cc3)cc2)cc1`: the Activity was 7 days.
On the same count and under the same terms, as for `c1cc(Nc2ccc(NC3=NCCN3OC3CCCCO3)cc2)ccc1NC1=NCCN1OC1CCCCO1` (stereo unspecified), the figure is 7 days.
Regarding `c1cc(Nc2ccc(NC3=NCCN3)cc2)ccc1NC1=NCCN1`, the Activity is 7.75 days.
On the same count and under the same terms, as for `CCON1CCN=C1Nc1ccc(Nc2ccc(NC3=NCCN3OCC)cc2)cc1`, the figure is 7 days.
Still for that read-out and setting: the result for `ON1CCN=C1Nc1ccc(Nc2ccc(NC3=NCCN3O)cc2)cc1` reads 7 days.
